Sampled rows, rich in hits. Any-hit rate of the full collection: about 2.3%.
TRPC6 act – mouse TRPC6 channel activation; Q61143; HEK293-TRPC6 membrane potential dye fluorescence; hits give high values; 310,000 tested, 0.13% active; B-score at 10 µM;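 active means B-score of the integrated fluorescence ratio above library mean plus 3 SD, and starting fluorescence ratio within library mean plus 5 SD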;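 further: higher score means more depolarization so channel activation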
TRPC4 PAM – allosteric potentiators of mouse TRPC4 channel. Q9QUQ5. HEK293 TRPC4beta/mu-opioid, DAMGO EC20, Fluo-4 Ca2+ flux; hits give high values. B-score at 10 µM. 310,000 tested, 0.42% active;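 active means B-score of calcium response area above 5 SD of library B-scores, with initial fluorescence ratio within 5 SD of library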;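 further: B-score of integrated fluorescence ratio over time as area under calcium response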
Target sequence (Q9QUQ5 whole entry, looked up): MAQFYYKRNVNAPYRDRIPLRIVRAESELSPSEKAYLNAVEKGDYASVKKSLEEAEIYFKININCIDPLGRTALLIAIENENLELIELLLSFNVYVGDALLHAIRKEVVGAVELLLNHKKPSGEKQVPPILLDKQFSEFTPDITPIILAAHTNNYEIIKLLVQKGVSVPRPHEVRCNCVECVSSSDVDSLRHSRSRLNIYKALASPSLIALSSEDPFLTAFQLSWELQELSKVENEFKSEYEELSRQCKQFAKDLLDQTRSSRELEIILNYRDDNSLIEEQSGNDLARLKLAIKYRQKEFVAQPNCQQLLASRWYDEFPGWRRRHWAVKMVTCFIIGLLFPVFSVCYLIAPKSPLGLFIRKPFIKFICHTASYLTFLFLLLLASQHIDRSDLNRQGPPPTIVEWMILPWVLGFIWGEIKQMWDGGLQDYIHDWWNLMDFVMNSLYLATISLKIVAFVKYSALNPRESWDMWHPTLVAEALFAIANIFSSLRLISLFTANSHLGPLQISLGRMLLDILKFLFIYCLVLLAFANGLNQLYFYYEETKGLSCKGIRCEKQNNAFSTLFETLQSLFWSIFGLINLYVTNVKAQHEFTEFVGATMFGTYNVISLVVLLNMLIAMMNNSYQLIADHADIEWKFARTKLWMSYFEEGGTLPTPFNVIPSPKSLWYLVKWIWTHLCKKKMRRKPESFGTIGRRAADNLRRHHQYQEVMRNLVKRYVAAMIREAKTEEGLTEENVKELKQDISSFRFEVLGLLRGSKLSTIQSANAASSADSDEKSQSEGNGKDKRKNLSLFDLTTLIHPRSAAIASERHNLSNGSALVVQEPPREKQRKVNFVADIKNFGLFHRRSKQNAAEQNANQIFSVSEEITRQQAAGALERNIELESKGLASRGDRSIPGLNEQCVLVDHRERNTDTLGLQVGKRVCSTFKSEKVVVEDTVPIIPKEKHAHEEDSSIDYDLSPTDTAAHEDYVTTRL
TRPC4 inh – TRPC4 (mouse) channel inhibition | HEK293 TRPC4beta/mu-opioid, DAMGO-evoked Fluo4 calcium flux; hits give low values | B-score at 10 µM | 300,000 tested, 0.39% active;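 active means B-score over 3 SD under the library average, no early fluorescence shift, positive overall ratio signal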
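Signal: kinetic Fluo4 fluorescence imaging of calcium influx. Material: stable TRPC4beta/mu-opioid receptor HEK293 cells. Probe or stimulus: DAMGO in two steps, submaximal then maximal.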
TRPC6 inhibitor – mouse TRPC6 channel inhibition. Q61143. 310,000 tested, 1.1% active. B-score at 10 µM. AID 2553. HEK293-TRPC6, membrane potential dye, ACh-evoked depolarization; hits give low values;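 active means B-score under library mean minus 3 SD, initial fluorescence not abnormally high, positive integrated signal ratio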;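 further: B-score derived from integrated fluorescence ratio over the kinetic read; more negative B-score means stronger inhibition of depolarization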
TRPC4 agonist – activators of mouse TRPC4 channel. Q9QUQ5. HEK293 TRPC4beta/mu-opioid, Fluo4 calcium fluorescence; hits give high values. 310,000 tested, 0.49% active. B-score at 10 µM;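 active means B-score above 5 SD of library B-scores, and initial fluorescence ratio not above library mean plus 5 SD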;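 further: positive B-score marks a calcium rise read as TRPC4 activation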
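Assay system – TRPC4beta and mu-opioid receptor HEK293 stable cells · Measured by – Fluo4 fluorescence, kinetic · Schedule – dye loading 45 min room temperature, 110 s kinetic read · Read-out – B-scored integrated calcium fluorescence ratio · Controls – buffer and maximal DAMGO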
TRPC4 sel inh 2 – second check of whether TRPC6 inhibitors also affect mouse TRPC4; 920 tested, 42% active; shares compounds with TRPC6 inhibitor; inhibition, % at 10 µM; HEK293 TRPC4/MOR, membrane potential dye fluorescence; channel activated by saturating DAMGO dose;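 active means compounds whose fluorescence signal differed from control wells by over 3 SD, either direction, in both duplicate plates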
TRPC4 spec – mouse TRPC4 off-target activity of TRPC6 inhibitors; activity change, negative = inhibition, % at 10 µM; HEK293 TRPC4/mu-opioid, membrane potential fluorescence; AID 2777; 920 tested, 61% active; shares compounds with TRPC6 inhibitor;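 active means rise or fall in signal beyond 3 SD of buffer-only wells in both replicate plates, either sign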;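 further: integrated kinetic ratio of fluorescence range over baseline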
HEK293 MPD ctr 2-1 – second counter-screen for TRPC6 inhibitors: parental HEK293 cells | parental HEK293 membrane potential dye fluorescence; maximal acetylcholine challenge after compound addition | shares compounds with TRPC6 inhibitor | 920 tested, 31% active | signal change vs control, % at 10 µM | AID 2779;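 active means membrane potential signal moving either way by over 3 SD of the maximum-effect control, in both duplicate plates, meaning non-specific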
HEK293 MPD ctr-1 – checks TRPC6 inhibitor effects in parental HEK293 cells | shares compounds with TRPC6 inhibitor | parental HEK293 membrane potential dye fluorescence | AID 2780 | membrane potential signal change, % at 10 µM | 920 tested, 60% active;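 active means membrane potential signal shifting up or down by more than 3 SD of buffer-only wells, on both duplicate plates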
HEK293 MPD ctr-2 – parental HEK293 nonspecific activity of TRPC6 modulators; shares compounds with TRPC6 inhibitor; membrane potential dye fluorescence; 2,400 tested, 51% active; membrane potential signal change, % at 10 µM; AID 488924;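 active means membrane potential signal moves up or down beyond 5 SD from buffer-only wells, on both duplicate plates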
HEK293 MPD ctr 2-2 – second counter-screen for TRPC6 modulators: effect in parental HEK293 cells | shares compounds with TRPC6 inhibitor | membrane potential dye fluorescence; after compound, maximal acetylcholine stimulation | inhibition, % at 10 µM | 2,400 tested, 14% active;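 active means membrane potential signal drops by more than 5 SD from the mean control signal, in both duplicate plates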;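 further: plate controls were acetylcholine ECmax control wells for no effect and buffer only wells for full effect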
TRPC4/MOR mod – tests whether TRPC6 modulators also affect mouse TRPC4; percent change from control (negative = decrease, positive = increase), % at 10 µM; 2,400 tested, 69% active; HEK293 TRPC4/mu-opioid, membrane potential fluorescence; shares compounds with TRPC6 inhibitor;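 active means membrane potential signal moved up or down beyond 5 SD of buffer control wells, in both duplicate plates, actives on both sides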;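 further: plate controls were assay buffer wells for no effect and DAMGO maximal-effect wells for full effect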
TRPC4 ctr inh 2 – second check of whether TRPC6 modulators also affect mouse TRPC4. shares compounds with TRPC6 inhibitor. HEK293 TRPC4/mu-opioid, membrane potential dye fluorescence; stimulated with maximal-effect DAMGO. inhibition, % at 10 µM. 2,400 tested, 55% active. AID 488928;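 active means drop in membrane potential signal beyond 5 SD of the control wells in both duplicate plates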;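 further: TRPC4 counter screen for TRPC6 hits run under conditions tuned for TRPC6 not TRPC4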
TRPC6 block conf – confirmation of mouse TRPC6 inhibitors; shares compounds with TRPC6 inhibitor; HEK293-TRPC6, membrane potential dye, ACh-evoked depolarization; inhibition, % at 10 µM; 3,300 tested, 43% active; AID 488960;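 active means fluorescence ratio falls more than 5 SD below the full-stimulation control mean, in both duplicate runs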;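 further: integrated fluorescence ratio of peak minus minimum over baseline after agonist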
TRPC6 act confirm – confirmation of mouse TRPC6 activators | activation, % at 10 µM | 2,800 tested, 11% active | shares compounds with TRPC6 inhibitor | HEK293-TRPC6 membrane potential dye fluorescence, FDSS;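 active means ratio signal rise beyond 5 SD above unstimulated control wells' mean, seen in both duplicate runs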;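 further: plate controls were buffer EC0 wells for no effect and acetylcholine ECmax response for full effect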
* = called active by the depositor; i = inactive; . = not tested or not shown; + = active, no number.

SMILES | TRPC6 act | TRPC4 PAM | TRPC4 inh | TRPC6 inhibitor | TRPC4 agonist | HEK293 MPD ctr-2 | HEK293 MPD ctr 2-2 | TRPC4/MOR mod | TRPC4 ctr inh 2 | TRPC6 block conf | TRPC6 act confirm | others
CN1CCN(c2ccc([N+](=O)[O-])cc2C(=O)Nc2ccccc2)CC1 | i | i | i | -5.34* | i | i | i | i | i | i | i
COC(=O)c1[nH]c2ccccc2c1NC(=O)CN1CCN(C/C=C/c2ccccc2)CC1 | i | i | i | -7.84* | i | . | . | . | . | 79.4%* | i | TRPC4 sel inh 2=30.5%*;TRPC4 spec=-16.0%*;HEK293 MPD ctr 2-1=i;HEK293 MPD ctr-1=-176.0%*
COC(=O)Cn1c(CN2CCc3ccccc3C2)nc2c1c(=O)n(C)c(=O)n2C | i | i | i | i | i | . | . | . | . | . | .
CCCCc1cc(=O)oc2cc(C)cc(OCC(=O)NCc3ccncc3)c12 | i | i | i | -7.43* | i | i | i | i | i | i | i
Cn1c(NN)nc2c1c(=O)n(Cc1ccccc1)c(=O)n2C | i | i | i | i | i | . | . | . | . | . | .
COc1ccccc1CNC(=O)c1ccc2nc(N3CCOCC3)sc2c1 | i | i | i | i | i | . | . | . | . | . | .
CCN(CC)CC#CCC(O)(c1ccccc1)C1CCCC1 (stereo not given) | i | i | i | -6.45* | i | 156.5%* | 99.5%* | 29.5%* | i | 75.0%* | .
O=C1/C(=C\c2cc(Cl)c(O)c(Cl)c2)SC(=S)N1Cc1ccccc1 | 152* | 35* | i | i | 97* | + | i | 537.5%* | i | i | 593.5%*
Cc1cc(C(=O)N/N=C/c2c(C)[nH]n(-c3ccccc3)c2=O)n[nH]1 | i | i | i | -7.91* | i | . | . | . | . | i | i | TRPC4 sel inh 2=i;TRPC4 spec=-23.2%*;HEK293 MPD ctr 2-1=i;HEK293 MPD ctr-1=-328.0%*
COc1cccc2c1nc(C)c1cc(C)oc12 | i | i | i | -5.78* | i | -315.5%* | i | -54.5%* | 41.5%* | i | i
CN1CCN(c2ccccc2NC(=O)c2ccc(Br)o2)CC1 | i | i | i | -9.64* | i | . | . | . | . | 86.7%* | i | TRPC4 sel inh 2=28.5%*;TRPC4 spec=i;HEK293 MPD ctr 2-1=i;HEK293 MPD ctr-1=i
COc1ccc(Cn2c(-c3ccc(Br)cc3)c[n+]3ccccc23)cc1 | i | i | i | -12.6* | i | -269.0%* | i | -47.0%* | 48.5%* | 59.5%* | i
Cc1nnc(Nc2ccccn2)c2ccccc12 | i | i | i | -5.69* | i | -219.0%* | 58.0%* | -36.0%* | 45.5%* | 63.0%* | i
O=C(Nc1cc(Cl)cc(Cl)c1)c1cnn2cccnc12 | i | i | i | i | i | . | . | . | . | . | .
Nc1nonc1C(=O)NCCNCc1ccccc1OCc1ccc(F)cc1 | i | i | i | -6.31* | i | 141.0%* | i | 12.5%* | 86.5%* | 46.5%* | .
CCCc1cc(-c2[nH]ncc2-c2ccc3c(c2)OCCCO3)c(O)cc1O | i | i | i | -8.03* | i | . | . | . | . | 62.8%* | i | TRPC4 sel inh 2=i;TRPC4 spec=i;HEK293 MPD ctr 2-1=208.0%*;HEK293 MPD ctr-1=i
COc1ccc(C(CCN2CCCC(C)C2)c2c(OC)cc(OC)c3c(-c4ccccc4)cc(=O)oc23)cc1 (stereo not given) | i | i | i | i | i | . | . | . | . | . | .
CCCCc1ccc(NC(=S)N2CCCC2)cc1 | i | i | i | i | i | . | . | . | . | . | .
Cc1cc(N2CCCC2)ccc1/C=C1\NC(=S)N(C)C1=O | 51.7* | i | i | i | 70* | i | i | 33.0%* | i | i | 32.0%*
O=c1c(Br)c(N2CCCCC2)cnn1-c1ccccc1 | i | i | i | i | i | . | . | . | . | . | .
CCOC(=O)c1cnc2c(C)cc(C)cc2c1NCCCN1CCOCC1 | i | i | i | -8.77* | i | . | . | . | . | 65.2%* | i | TRPC4 sel inh 2=70.5%*;TRPC4 spec=i;HEK293 MPD ctr 2-1=-14.0%*;HEK293 MPD ctr-1=i
COc1ccc(C(CCN(Cc2ccc(OC)c(OC)c2)C(C)=O)C(C)C)cc1 (stereo not given) | i | i | i | i | i | . | . | . | . | . | .
O=C(O)c1cccc2c3c([nH]c12)CCCC3 | i | i | i | i | i | . | . | . | . | . | .
CCc1nn(CCCC(=O)NCc2ccco2)c(=O)c2cc3occc3n12 | i | i | i | i | i | . | . | . | . | . | .
COc1cccc(CSc2nccn2C)c1 | i | i | i | i | i | . | . | . | . | . | .
COCCNc1c2c(nc3ccccc13)CCC2 | i | i | -6* | -5.16* | i | -144.0%* | i | -26.0%* | 52.5%* | 46.0%* | i
OCCN(CC#CCC(O)(c1ccccc1)C1CCCC1)CCO (stereo not given) | i | i | i | i | i | . | . | . | . | . | .
Cc1c(Br)c([N+](=O)[O-])nn1CC(=O)N1CCc2ccccc2C1 | i | i | i | i | i | . | . | . | . | . | .
Cc1cccc(N(CC(=O)NC2CCCCC2)C(=O)c2c(C)noc2C)c1 | i | i | i | -5.97* | i | 118.0%* | i | 24.5%* | 30.5%* | i | .

Assay outcomes (PubChem BioAssay)
